The results in this text go back to PMC6263940 (Nature chemical biology, 2018).

In data set [1] the test system is serine hydrolases. The data set is described as follows: ABPP of brain serine hydrolase activities from treated mice. In kind it is in vivo, mouse. Particulars: gel- and MS-based ABPP, more than 65 other serine hydrolases quantified. In outline: (§1)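 Mice dosed i.p. with test compound (30 mg/kg) or vehicle and killed after 4 h (isoflurane, then cervical dislocation). Brain membrane serine hydrolase activities quantified by MS-based ABPP. Each protein's value is the mean of median peptide ratios (treated vs vehicle) ± SEM, from n = 4 or 3 independent samples per compound.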

For data set [2], the target named is T1, ABHD12 (Homo sapiens, UniProt Q8N2K0).
T1 sequence (Q8N2K0 1-398): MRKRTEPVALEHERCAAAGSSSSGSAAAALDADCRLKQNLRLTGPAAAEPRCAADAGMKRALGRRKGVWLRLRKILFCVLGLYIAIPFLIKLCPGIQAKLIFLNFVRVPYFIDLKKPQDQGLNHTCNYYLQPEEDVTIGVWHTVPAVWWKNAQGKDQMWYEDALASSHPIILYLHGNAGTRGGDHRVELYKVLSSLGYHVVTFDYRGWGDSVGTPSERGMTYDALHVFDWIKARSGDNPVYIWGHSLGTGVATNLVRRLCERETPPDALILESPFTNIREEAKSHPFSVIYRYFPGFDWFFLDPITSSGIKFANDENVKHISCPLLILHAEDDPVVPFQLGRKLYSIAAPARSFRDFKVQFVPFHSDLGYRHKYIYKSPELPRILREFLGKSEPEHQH
Put plainly: ABPP-SILAC. In kind it is cell-based. Particulars: 1 μM, 4 h, THP-1 cells. In outline: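 Heavy- or light-labelled THP-1 cells (30 million) differentiated with PMA (150 ng/mL final) for 24 h, washed, then kept a further 24 h in fresh SILAC medium. Light cells treated with test compound and heavy cells with DMSO, 4 h at 37 °C. Sonicated whole-cell proteomes (2 mg/mL) labelled separately with FP-biotin 1 μM, 30 min, room temperature, then combined for quantitative MS.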

Data set [3] has as its system mice. Put plainly: Two-week daily dosing, overt signs of toxicity. The note with it: adult mice, 30 mg/kg daily, p.o., two weeks. It is filed as in vivo, mouse.
Data set [4] deals with T2, PLA2G6 (Mus musculus, UniProt P97819).
T2 sequence (P97819 1-807): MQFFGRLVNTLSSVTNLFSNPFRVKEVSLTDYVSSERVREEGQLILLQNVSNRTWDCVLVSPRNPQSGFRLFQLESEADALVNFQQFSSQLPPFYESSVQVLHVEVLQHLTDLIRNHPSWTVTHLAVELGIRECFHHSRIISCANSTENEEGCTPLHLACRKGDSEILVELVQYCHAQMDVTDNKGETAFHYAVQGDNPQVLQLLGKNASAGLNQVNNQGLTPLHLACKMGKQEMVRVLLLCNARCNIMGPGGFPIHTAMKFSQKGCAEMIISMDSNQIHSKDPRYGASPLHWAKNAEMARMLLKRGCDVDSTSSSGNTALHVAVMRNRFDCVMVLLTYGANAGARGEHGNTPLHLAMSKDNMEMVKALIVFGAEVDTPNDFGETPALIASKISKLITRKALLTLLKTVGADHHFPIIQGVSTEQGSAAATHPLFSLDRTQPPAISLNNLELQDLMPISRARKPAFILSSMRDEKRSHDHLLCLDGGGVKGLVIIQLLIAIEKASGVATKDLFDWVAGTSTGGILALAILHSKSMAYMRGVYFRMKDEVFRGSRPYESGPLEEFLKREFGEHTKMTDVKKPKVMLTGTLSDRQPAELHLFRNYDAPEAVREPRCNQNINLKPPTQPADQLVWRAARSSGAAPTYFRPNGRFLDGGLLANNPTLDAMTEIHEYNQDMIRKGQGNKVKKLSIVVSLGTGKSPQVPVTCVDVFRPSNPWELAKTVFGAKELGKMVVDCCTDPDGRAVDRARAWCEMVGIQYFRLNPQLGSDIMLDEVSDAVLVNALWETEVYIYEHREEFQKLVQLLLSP
Put plainly: Quantitative MS-ABPP of brain membrane proteome from treated mice: PLA2G6. Particulars: 30 mg/kg, i.p., 4 h. In kind it is in vivo. In outline:
as §1

For the compound `FC(F)(F)Oc1ccc(Oc2ccnc(N3CCC(NC(=S)Nc4cccnc4)CC3)c2Cl)c(Cl)c1` [DO264, N-3-pyridyl-N’-(1-[3-chloro-4-{2-chloro-4-(trifluoromethoxy)phenoxy}pyridine-2-yl]piperidin-4-yl)thiourea], the “selectivity for ABHD12 in vivo” value in data set [1] was “excellent selectivity”. The ABHD12 activity blocked in data set [2] is reported as greater than 95%. Also, the “overt signs of toxicity, such as weight loss or behavioral distress” value in data set [3] is recorded as “neither compound produced overt signs of toxicity”. The “reduction in PLA2G6 activity in treated mice” value in data set [4] is recorded as 40-50%.
